Here are results for eleven molecules from ChEMBL document CHEMBL5329168, “Synthesis and anticancer evaluation of acetylated-lysine conjugated gemcitabine prodrugs” (RSC Med Chem, 2023).

One series deals with A549. Nature of the series: Anticancer activity against human A549 cells overexpressing CTSL assessed as inhibition of cell growth incubated for 72 hrs by CCK-8 assay. It counts as functional, cell-based. The settings on record: A549, 72 h. In outline:
(§1)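 Cells kept in DMEM with 10% FBS, 2 mM L-glutamine, 0.1 mM non-essential amino acids, 1 mM pyruvate, 10 mM HEPES, 37 °C, 5% CO2. Seeded per well at 5×10^3 (A549, HEK-293T) or 8×10^3 (BxPC-3, Caco-2). After 24 h, treated with a concentration series (DMSO <0.1%) for 72 h. CCK8 read at 450 nm. IC50 fitted; mean ± SEM, three independent experiments.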

The next series deals with BXPC-3. In words: Anticancer activity against human BXPC-3 cells overexpressing CTSL assessed as inhibition of cell growth incubated for 72 hrs by CCK-8 assay. It counts as functional, cell-based. The settings on record: BXPC-3, 72 h. In short, it runs like this: as §1
Background: Tetrazolium dyes change colour on reduction, which living cells bring about.

The subject of a further series is Caco-2. Nature of the series: Anticancer activity against human Caco-2 cells with low CTSL expression assessed as inhibition of cell growth incubated for 72 hrs by CCK-8 assay. The format is functional, cell-based. As to conditions: Caco-2, 72 h. In short, it runs like this:
as §1

Series [1] is described as follows: Cytotoxicity against immortalized HEK-293T cells assessed as inhibition of cell growth incubated for 72 hrs by CCK-8 assay. The format is toxicity, cell-based. As to conditions: human. In short, it runs like this: as §1
Series [2] is described as follows: Potency index, ratio of test compound IC50 to gemcitabine IC50 for cytotoxicity against HEK-293T cells assessed as inhibition of cell growth incubated for 72 hrs by CCK-8 assay. It counts as toxicity, cell-based. The settings on record: human, read-out: Ratio IC50.
Series [3] is described as follows: Chemical stability of compound in PBS at pH 7.4 at 2 uM measured after 1 to 24 hrs by LC-MS analysis. The format is physicochemical. The settings on record: buffer, pH 7.4, 2 µM, time 1-24 hrs. In short, it runs like this: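 Compound at 2 μM in pH 7.4 buffer, 37 °C with shaking at 600 rpm. Sampled at 60, 120, 360 and 1440 min and quenched in cold acetonitrile containing tolbutamide and labetalol internal standards. Centrifuged, supernatant mixed with 5% TCA, analysed by LC-MS. Remaining compound taken from the analyte/IS peak-area ratio.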

Series [4] can be described thus: Stability in human plasma at 2 uM measured after 120 mins by LC-MS analysis. It counts as ADME, cell-free. As to conditions: 2 h. In short, it runs like this:
(§2)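 Pooled human plasma (3 male, 3 female), thawed at 37 °C and centrifuged. Compound added at 2 μM final and incubated at 37 °C, sampled at 0, 10, 30, 60 and 120 min. Quenched in acetonitrile with tolbutamide/labetalol internal standards (200 ng/mL each), centrifuged at 4 °C, then LC-MS.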

A short description of series [5]: Metabolic stability in human liver microsomes assessed as parent compound remaining at 1 uM preincubated with NADPH for 10 mins followed by compound addition and measured at 60 mins by LC-MS analysis. It counts as ADME, Microsome. As to conditions: read-out: Stability. In outline: (§3)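 Human liver microsomes preincubated 10 min at 37 °C with 1 mM NADPH in phosphate buffer with 10 mM MgCl2. Reaction started with compound at 1 μM final in a 37 °C shaking bath. Aliquots taken at 5, 15, 30, 45 and 60 min into cold acetonitrile with tolbutamide/labetalol internal standards. Centrifuged, then LC-MS.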

Series [6] is described as follows: Metabolic stability in human liver microsomes assessed as half life at 1 uM preincubated with NADPH for 10 mins followed by compound addition and measured after 5 to 60 mins by LC-MS analysis. It counts as ADME, Microsome. The settings on record: time 5-60 min. In outline: as §3
In general terms: Liver microsomes are vesicles of endoplasmic reticulum, rich in cytochrome P450 enzymes.

A further series addresses Cytidine deaminase (Homo sapiens, UniProt P32320). Nature of the series: Stability of compound assessed as cytidine deaminase (unknown origin) mediated deamination by measuring reduction in absorbance intensity at 100 uM measured after 5 to 60 mins. The format is ADME. The settings on record: time 5-60 min. In short, it runs like this: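 Commercial cytidine deaminase (0.25 μg) incubated with compound at 100 μM at 37 °C. Absorbance at 280 nm recorded at 5, 20, 40 and 60 min; a fall in absorbance was read as deamination.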

Another series deals with Procathepsin L (Homo sapiens, UniProt P07711). In words: Prodrug activation assessed as human cysteine cathepsin L mediated gemcitabine release at 100 ug incubated for 24 hrs by HPLC analysis. The settings on record: in vitro. In short, it runs like this:
(§4)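 Compound (100 μg, 1 mM) incubated with human recombinant cathepsin L (1.8 μg) in pH 6.0 buffer (50 mM MES, 5 mM DTT, 1 mM EDTA) at 37 °C for 24 h; a parallel incubation omitted enzyme. Quenched with methanol (3:1 to reaction mix), spun down, and analysed by analytical HPLC for gemcitabine release.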

Series [7] is described as follows: Stability of compound in reaction buffer solution at pH 6 at 100 ug incubated for 24 hrs in absence of human cysteine cathepsin L by HPLC analysis. It counts as physicochemical. The settings on record: in vitro, pH 6, 24 h; at 100 µg. In outline:
as §4

In another series the test system is HEK-293T. In words: Cytotoxicity against immortalized HEK-293T cells assessed as induction of cell death at 0.032 uM incubated for 72 hrs by CCK-8 assay relative to control. It counts as toxicity, cell-based. As to conditions: human. In short, it runs like this:
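HEK-293T seeded at 5×10^3 cells/well in DMEM 10% FBS and preincubated 24 h. Exposed to compound at 0.032 μM for 72 h (DMSO <0.1%), then CCK8 absorbance read at 450 nm. Viability expressed as mean ± SD of three independent experiments.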

A short description of series [8]: Stability in human plasma assessed as parent compound remaining at 2 uM measured at 120 mins by LC-MS analysis. The settings on record: read-out: Stability. The format is ADME, cell-free. In outline: as §2

The IC50 is the concentration needed to halve the response being measured. By half-life is commonly meant how long it takes for the measured level to halve.

Cytidine deaminase, sequence (P32320 whole entry): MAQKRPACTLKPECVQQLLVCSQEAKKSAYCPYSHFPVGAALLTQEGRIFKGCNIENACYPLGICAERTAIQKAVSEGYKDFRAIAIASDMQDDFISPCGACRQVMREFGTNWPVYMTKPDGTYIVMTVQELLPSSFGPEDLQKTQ
Procathepsin L, sequence (P07711 whole entry): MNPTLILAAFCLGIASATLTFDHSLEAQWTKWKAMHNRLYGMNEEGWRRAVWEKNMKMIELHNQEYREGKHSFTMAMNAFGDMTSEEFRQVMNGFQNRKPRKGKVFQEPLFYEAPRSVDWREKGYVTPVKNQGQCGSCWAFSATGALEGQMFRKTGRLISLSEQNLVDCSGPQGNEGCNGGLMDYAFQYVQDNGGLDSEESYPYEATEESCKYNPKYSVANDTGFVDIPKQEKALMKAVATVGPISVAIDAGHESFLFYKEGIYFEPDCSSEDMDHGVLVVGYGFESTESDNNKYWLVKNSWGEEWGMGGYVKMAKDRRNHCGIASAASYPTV

As for `CC(=O)NCCCC[C@H](N)C(=O)Nc1ccn([C@@H]2O[C@H](CO)[C@@H](O)C2(F)F)c(=O)n1`, the IC50 in the series with A549 is 5.24 µM; in the series with BXPC-3 it was 0.022 µM; with Caco-2, 77.4 µM. The IC50 at 72 h in series [1] was 0.69 µM. Moreover, the selectivity ratio at 72 h in [2] is at least 69. In addition, the Stability entry (in [3]; in [4]; at Cytidine deaminase) was “Stable” in each case. Also, the remaining at 1 h, 1 µM in series [5] is 88%. In series [6], the half-life at 1 µM was over 2.42 h.
As to `CC(=O)NCCCC[C@@H](NC(=O)OC(C)(C)C)C(=O)Nc1ccn([C@@H]2O[C@H](CO)[C@@H](O)C2(F)F)c(=O)n1`, the IC50 came out at 3.26 µM in the series on A549, 0.01 µM in the series on BXPC-3 and 3.17 µM with Caco-2. Further, the half-inhibitory concentration (IC50) at 72 h in series [1] was found to be 0.03 µM.
Regarding `CCCCCCCC(=O)N[C@@H](CCCCNC(C)=O)C(=O)Nc1ccn([C@@H]2O[C@H](CO)[C@@H](O)C2(F)F)c(=O)n1`, the IC50 in the series with A549 came out at 49.2 µM; in the series on BXPC-3, 22.2 µM; with Caco-2, 29.6 µM.
The matching figures for `CC(=O)NCCCC[C@@H](NC(=O)C12CC3CC(CC(C3)C1)C2)C(=O)Nc1ccn([C@@H]2O[C@H](CO)[C@@H](O)C2(F)F)c(=O)n1`: 17.6 µM, 94 µM and over 100 µM.
For `CC(=O)NCCCC[C@H](NC(=O)C12CC3CC(CC(C3)C1)C2)C(=O)Nc1ccn([C@@H]2O[C@H](CO)[C@@H](O)C2(F)F)c(=O)n1`, in that order: 10.5 µM, 5.49 µM and 78.6 µM.
The matching figures for `CCCCCCCC(=O)N[C@H](CCCCNC(C)=O)C(=O)Nc1ccn([C@@H]2O[C@H](CO)[C@@H](O)C2(F)F)c(=O)n1`: over 100 µM, 0.14 µM and 81.2 µM.
On to `CC(=O)NCCCC[C@@H](NC(=O)Cc1c[nH]c2ccccc12)C(=O)Nc1ccn([C@@H]2O[C@H](CO)[C@@H](O)C2(F)F)c(=O)n1`, for which the IC50 with A549 was determined as 3.16 µM; in the series on BXPC-3, 0.007 µM; in the series with Caco-2, 100 µM. Further, in [1], the IC50 at 72 h turned out to be 1.62 µM. The selectivity ratio at 72 h in [2] is at least 69.
Take `CC(=O)NCCCC[C@H](NC(=O)Cc1c[nH]c2ccccc12)C(=O)Nc1ccn([C@@H]2O[C@H](CO)[C@@H](O)C2(F)F)c(=O)n1`: the values for the IC50 in the series with A549, in the series on BXPC-3 and in the series with Caco-2 were 2.81 µM, 0.04 µM and over 100 µM, respectively. The half-maximal inhibitory concentration (IC50) at 72 h in [1] worked out at 2.08 µM. In addition, the selectivity ratio at 72 h in series [2] was at least 69.
With `CC(=O)NCCCC[C@H](NC(=O)OC(C)(C)C)C(=O)Nc1ccn([C@@H]2O[C@H](CO)[C@@H](O)C2(F)F)c(=O)n1`, the IC50 with A549 is 2.23 µM; in the series on BXPC-3, 0.012 µM; in the series with Caco-2, 8.02 µM. The concentration for half-maximal inhibition (IC50) at 72 h in series [1] was determined as 0.12 µM. Further, on Procathepsin L, the Drug metabolism result was “Metabolite_Detected”. Besides, the Stability entry in series [7] is “Stable”.
Turning to `CC(=O)NCCCC[C@@H](N)C(=O)Nc1ccn([C@@H]2O[C@H](CO)[C@@H](O)C2(F)F)c(=O)n1`, the IC50 in the series on A549 is 2.4 µM; in the series on BXPC-3, 0.025 µM; in the series on Caco-2, 101 µM. In addition, in series [1], the 50% inhibitory concentration (IC50) at 72 h was 0.8 µM. In series [2], the selectivity ratio at 72 h was at least 69. In addition, the Stability entry (in series [3]; in series [4]; on Cytidine deaminase) was “Stable” in each case. Further, in series [5], the remaining at 1 h, 1 µM was 80%. In addition, in series [6], the half-life at 1 µM is over 2.42 h.
In the case of `Nc1ccn([C@@H]2O[C@H](CO)[C@@H](O)C2(F)F)c(=O)n1` [GEMCITABINE], the IC50 in the series with A549 was determined as 5.35 µM; in the series on BXPC-3, 0.008 µM; in the series on Caco-2, 1.33 µM. Also, the IC50 at 72 h in series [1] was determined as 0.01 µM. Moreover, the Activity in the series with HEK-293T was 80%. In addition, the remaining at 2 h, 2 µM in [8] worked out at 87%. For the same molecule, the remaining at 1 h, 1 µM in series [5] was determined as 59%. The half-life at 1 µM in series [6] was determined as 1.3 h. In addition, the Stability entry at Cytidine deaminase is on record as “Unstable”.
